# According to ChEMBL document CHEMBL3244353, “Antiallergy activity of substituted 11-oxo-11 H-pyrido[2,1-b]quinazoline-8-carboxylic acids” (J Med Chem, 1979):
# Calls of active or inactive are those of the source. The calls are words filed in the database; no cut-off is given here.
# How the values were obtained:
# [1] = tested on: Rattus norvegicus; experiment: Antiallergic activity in po dosed rat assessed as inhibition of ovalbumin-induced passive cutaneous anaphylaxis; type: functional; details: for ED50: read-out: ID50 (the source's name)
# How it was run: (§1)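 Passive cutaneous anaphylaxis in rats sensitized intradermally with antiserum 48 h before iv challenge with 1 mg ovalbumin plus 0.25% Evans Blue. Drug was suspended in 1% gum tragacanth in saline and given orally 10-15 min before antigen. Spot diameter was read on reflected dorsal skin. Percent inhibition was taken against the extrapolated base value. Groups of five; ID50 in mg/kg.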
# [2] = tested on: Rattus norvegicus; experiment: Antiallergic activity in rat assessed as inhibition of ovalbumin-induced passive cutaneous anaphylaxis at 0.5 mg/kg, iv measured after 14 days; type: functional
# How it was run: (§2)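 Rats were passively sensitized by intradermal injection of antiserum dilutions on the back. 48 h later they received 1 mg ovalbumin iv in 1 mL saline with 0.25% Evans Blue. Compound was dissolved in the antigen solution, using a slight molar excess of sodium bicarbonate if needed, and given with it. Mean orthogonal spot diameter was read on reflected dorsal skin. Percent inhibition was taken against the extrapolated base value. n=5 per group; Student's t test, p≤0.05.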
# [3] = tested on: Rattus norvegicus; experiment: Antiallergic activity in rat assessed as inhibition of ovalbumin-induced passive cutaneous anaphylaxis at 1 mg/kg, iv measured after 14 days; type: functional; how it was run: as §2
# [4] = tested on: Rattus norvegicus; experiment: Antiallergic activity in iv dosed rat assessed as inhibition of ovalbumin-induced passive cutaneous anaphylaxis; type: functional; details: for ED50: Rattus norvegicus, iv, read-out: ID50 (the source's name); how it was run: as §2
# [5] = Antiallergic activity in rat peritoneal mast cells assessed as inhibition of ovalbumin-induced histamine release after 15 mins; type: functional, cell-based; details: Mast cell, 0.25 h
# How it was run: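 Rat peritoneal mast cells were passively sensitized with the PCA antiserum, washed, and resuspended in Hank's balanced salt solution containing ovalbumin 20 mcg/mL plus drug. After 15 min at 37 °C, histamine released into the supernatant was measured fluorometrically. Value is the concentration giving 50% inhibition.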
# [6] = tested on: Rattus norvegicus; experiment: Antiallergic activity in po dosed rat allergic bronchoconstriction model assessed as reduction in respiratory flow rate administered 15 to 30 mins prior to ovalbumin challenge measured after 10 mins; type: functional
# How it was run: (§3)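 Rats were immunized im with 1 mg ovalbumin on alumina, three times on alternate days. On day 8, 9 or 10 they were anesthetized with pentobarbital 60 mg/kg ip, tracheally cannulated and allowed to breathe spontaneously via a pneumotachograph. Drug was given orally 15 and 30 min before iv jugular 1 mg ovalbumin. Fall in respiratory flow rate and 10-min survival were recorded. Value is the mg/kg po dose inhibiting a 40% flow reduction.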
# [7] = tested on: Rattus norvegicus; experiment: Antiallergic activity in po dosed rat allergic bronchoconstriction model assessed as survival from death by bronchoconstriction administered 15 to 30 mins prior to ovalbumin challenge measured after 10 mins; type: functional; details: read-out: ID50 (the source's name)
# How it was run: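 Rats immunized im with 1 mg ovalbumin on alumina in the nuchal region, three times on alternate days. On day 8, 9 or 10 they were anaesthetised (pentobarbital 60 mg/kg ip), tracheally cannulated and breathed spontaneously. Drug was given po 15 and 30 min before a 1 mg ovalbumin iv (jugular) challenge. Survival was scored over 10 min, giving the po dose that prevents death in 50% of animals.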
# [8] = tested on: Rattus norvegicus; experiment: Antiallergic activity in po dosed rat assessed as inhibition of ovalbumin-induced passive cutaneous anaphylaxis relative to doxantrazole; type: functional; how it was run: as §1
# [9] = tested on: Rattus norvegicus; experiment: Antiallergic activity in rat assessed as inhibition of ovalbumin-induced passive cutaneous anaphylaxis at 0.5 mg/kg, iv measured after 14 days relative to cromolyn sodium; type: functional; how it was run: as §2
# [10] = tested on: Rattus norvegicus; experiment: Antiallergic activity in rat assessed as inhibition of ovalbumin-induced passive cutaneous anaphylaxis at 0.5 mg/kg, iv measured after 14 days relative to doxantrazole; type: functional; how it was run: as §2
# [11] = tested on: Rattus norvegicus; experiment: Antiallergic activity in po dosed rat allergic bronchoconstriction model assessed as reduction in respiratory flow rate administered 15 to 30 mins prior to ovalbumin challenge measured after 10 mins relative to doxantrazole; type: functional; how it was run: as §3
# [12] = tested on: Rattus norvegicus; experiment: Antiallergic activity in po dosed rat allergic bronchoconstriction model assessed as survival from death by bronchoconstriction administered 15 to 30 mins prior to ovalbumin challenge measured after 10 mins relative to doxantrazole; type: functional
# [13] = organism: Cavia porcellus; experiment: Antagonist activity at histamine receptor in guinea pig ileum assessed as reduction in histamine-induced contractions up to 0.1 mM; type: tissue-based
# [14] = tested on: Rattus norvegicus; experiment: Antiallergic activity in rat assessed as inhibition of ovalbumin-induced passive cutaneous anaphylaxis at 10 mg/kg, ip measured after 14 days; type: functional; details: route intraperitoneal
Compound,ED50 [1] [mg/kg],inhibition in vivo at 0.5 mg/kg [2] [%],ED50 [4] [mg/kg],further results
O=C(O)c1ccc2nc3ccc(OCCO)cc3c(=O)n2c1,> 1,–,–,–
O=C(O)c1ccc2nc3cc(O)ccc3c(=O)n2c1,–,36,–,–
COc1ccc2c(=O)n3cc(C(=O)O)ccc3nc2c1,> 2,–,–,inhibition in vivo at 1 mg/kg [3]: 100%
O=C(O)c1ccc2nc3ccc(Br)cc3c(=O)n2c1,1,34,–,–
Cc1ccc2nc3ccc(C(=O)O)cn3c(=O)c2c1,0.75,100,0.05,ID100 [4]: 2.5 mg/kg; IC50 [5]: 940 nM; ID40 [6]: 9.3 mg/kg; ED50 [7]: 12.5 mg/kg; fold change (FC) [8]: 4; fold change (FC) [9]: 30; fold change (FC) [10]: 30; fold change (FC) [11]: 4.6; fold change (FC) [12]: 10; inhibition [13]: inactive
CCCOc1ccc2nc3ccc(C(=O)O)cn3c(=O)c2c1,2,100,–,–
O=C1c2ccccc2S(=O)(=O)c2cc(-c3nn[nH]n3)ccc21 [DOXANTRAZOLE],5,–,1.5,ID100 [4]: 10 mg/kg; IC50 [5]: 480 nM; ID40 [6]: 43 mg/kg; ED50 [7]: 125 mg/kg
O=C(O)c1ccc2nc3cc4c(cc3c(=O)n2c1)OCO4,–,30,–,–
C=CCOc1ccc2nc3ccc(C(=O)O)cn3c(=O)c2c1,> 1,–,–,–
COc1ccc2nc3ccc(C(=O)O)cn3c(=O)c2c1,0.5,100,0.05,–
Cc1cc2nc3ccc(C(=O)O)cn3c(=O)c2cc1C,2,25,–,–
CCCCOc1ccc2nc3ccc(C(=O)O)cn3c(=O)c2c1,> 2,88,–,–
O=C(O)c1ccc2nc3cc(O)c(O)cc3c(=O)n2c1,> 1,–,–,–
Cl.O=C(O)c1ccc2nc3ccccc3c(=O)n2c1,2.5,45,0.5,–
CCOc1ccc2nc3ccc(C(=O)O)cn3c(=O)c2c1,> 1,–,–,–
COc1cc2nc3ccc(C(=O)O)cn3c(=O)c2cc1OC,10,100,0.05,–
O=C([O-])c1cc(=O)c2c(OCC(O)COc3cccc4oc(C(=O)[O-])cc(=O)c34)cccc2o1.[Na+].[Na+] [CROMOLYN SODIUM],–,–,1,ID50 [1]: inactive; IC50 [5]: 6500 nM
Cc1ccc2c(=O)n3cc(C(=O)O)ccc3nc2c1,–,–,–,inhibition in vivo at 10 mg/kg [14]: 54%
O=C(O)c1ccc2nc3cc(Cl)ccc3c(=O)n2c1,5,–,–,–
O=C(O)c1ccc2nc3ccc(O)cc3c(=O)n2c1,5,100,0.05,–
O=C(O)c1ccc2nc3ccc(Cl)cc3c(=O)n2c1,–,40,–,–
